Measurements: ChEMBL document CHEMBL4354819, “Discovery of Novel Small Molecule Dual Inhibitors Targeting Toll-Like Receptors 7 and 8” (J Med Chem, 2019)
Calls of active or inactive are those of the source. The rule behind the calls is not given here.

Tests used:
HEK293 [1] = assay: Inhibition of human TLR1/2 expressed in HEK293 cells assessed as reduction in Pam3CSK4-induced NFkappaB production at 1.5 to 5 uM incubated for 16 hrs by quanti-blue SEAP assay; assay type: cell-based
Outline: (§1)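 Selectivity panel in stably transfected HEK 293-Blue cells, each overexpressing one human TLR with an inducible SEAP reporter. Agonists: Pam3CSK4 (TLR1/2), Pam2CSK4 (TLR2/6), poly(I:C) (TLR3), LPS (TLR4), R848 (TLR7/8), ODN 2006 (TLR9). Cells were exposed to compound for 16 h. Activity = (raw − untreated)/(ligand + solvent − untreated), with ligand + solvent set as 100%.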

[2] = target: T1, Toll-like receptor 8 (Homo sapiens) (UniProt Q9NR97); assay: Inhibition of human TLR8 expressed in HEK293 cells assessed as reduction in R848-induced NFkappaB production at 1.5 to 5 uM incubated for 16 hrs by quanti-blue SEAP assay; assay type: cell-based; outline: as §1
T1 sequence (whole entry): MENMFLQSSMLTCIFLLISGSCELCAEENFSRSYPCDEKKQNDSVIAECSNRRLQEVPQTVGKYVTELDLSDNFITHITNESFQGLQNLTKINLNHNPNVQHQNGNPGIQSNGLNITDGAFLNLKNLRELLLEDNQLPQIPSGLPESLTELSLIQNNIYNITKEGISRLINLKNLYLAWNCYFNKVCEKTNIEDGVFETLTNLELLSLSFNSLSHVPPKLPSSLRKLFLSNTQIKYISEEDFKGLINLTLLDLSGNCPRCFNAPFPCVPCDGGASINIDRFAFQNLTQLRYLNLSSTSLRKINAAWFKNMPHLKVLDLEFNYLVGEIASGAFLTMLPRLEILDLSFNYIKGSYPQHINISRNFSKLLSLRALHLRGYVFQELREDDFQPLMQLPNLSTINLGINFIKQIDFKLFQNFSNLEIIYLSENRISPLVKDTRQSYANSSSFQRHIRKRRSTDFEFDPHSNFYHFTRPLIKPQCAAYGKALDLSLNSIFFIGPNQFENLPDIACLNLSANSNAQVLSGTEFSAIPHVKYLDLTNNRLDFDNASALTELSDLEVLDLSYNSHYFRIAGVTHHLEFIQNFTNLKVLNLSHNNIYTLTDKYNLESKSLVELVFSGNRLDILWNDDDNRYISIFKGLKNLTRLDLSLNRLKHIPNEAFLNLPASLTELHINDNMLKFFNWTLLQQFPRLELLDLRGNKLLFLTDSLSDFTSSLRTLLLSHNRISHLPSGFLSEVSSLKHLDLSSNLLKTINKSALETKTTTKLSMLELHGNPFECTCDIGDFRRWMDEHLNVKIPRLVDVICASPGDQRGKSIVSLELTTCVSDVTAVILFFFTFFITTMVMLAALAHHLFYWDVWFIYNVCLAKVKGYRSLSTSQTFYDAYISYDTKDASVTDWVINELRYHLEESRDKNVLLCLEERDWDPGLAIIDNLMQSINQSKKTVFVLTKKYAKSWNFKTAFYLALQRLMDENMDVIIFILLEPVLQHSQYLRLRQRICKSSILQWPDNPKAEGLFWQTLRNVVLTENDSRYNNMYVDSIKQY

[3] = target: T2, Toll-like receptor 7 (Homo sapiens) (UniProt Q9NYK1); assay: Inhibition of human TLR7 expressed in HEK293 cells assessed as reduction in R848-induced NFkappaB production incubated for 16 hrs by quanti-blue SEAP assay; assay type: cell-based
T2 sequence (whole entry): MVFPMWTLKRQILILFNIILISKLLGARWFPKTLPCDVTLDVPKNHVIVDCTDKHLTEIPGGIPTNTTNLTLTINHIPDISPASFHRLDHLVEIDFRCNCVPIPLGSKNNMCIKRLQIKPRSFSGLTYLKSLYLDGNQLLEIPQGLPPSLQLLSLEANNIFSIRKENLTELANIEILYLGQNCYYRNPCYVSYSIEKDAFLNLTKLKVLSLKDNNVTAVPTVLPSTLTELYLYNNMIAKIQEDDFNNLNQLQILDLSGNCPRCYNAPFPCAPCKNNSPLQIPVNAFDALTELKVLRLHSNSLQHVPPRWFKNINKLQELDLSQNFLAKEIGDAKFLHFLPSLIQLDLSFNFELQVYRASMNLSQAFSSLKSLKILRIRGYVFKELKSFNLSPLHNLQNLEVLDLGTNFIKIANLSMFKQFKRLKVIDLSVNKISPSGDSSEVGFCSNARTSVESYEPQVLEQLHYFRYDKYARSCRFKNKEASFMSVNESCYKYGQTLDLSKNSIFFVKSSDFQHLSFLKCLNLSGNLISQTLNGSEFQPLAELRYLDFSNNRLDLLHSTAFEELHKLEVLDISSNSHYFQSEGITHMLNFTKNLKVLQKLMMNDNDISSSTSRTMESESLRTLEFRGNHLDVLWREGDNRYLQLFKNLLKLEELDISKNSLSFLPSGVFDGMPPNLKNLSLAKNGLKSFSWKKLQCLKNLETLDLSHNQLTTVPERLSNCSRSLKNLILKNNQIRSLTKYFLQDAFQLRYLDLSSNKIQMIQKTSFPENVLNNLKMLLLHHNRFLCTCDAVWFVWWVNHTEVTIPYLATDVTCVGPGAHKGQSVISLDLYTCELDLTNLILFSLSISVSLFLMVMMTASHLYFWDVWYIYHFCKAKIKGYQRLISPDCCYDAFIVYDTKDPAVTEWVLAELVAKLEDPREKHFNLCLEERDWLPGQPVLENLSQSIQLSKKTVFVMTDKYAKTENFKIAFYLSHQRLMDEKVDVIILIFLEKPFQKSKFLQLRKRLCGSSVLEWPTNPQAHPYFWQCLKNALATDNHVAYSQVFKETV
Outline: (§2)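 HEK 293-Blue cells stably expressing hTLR7 or hTLR8 with an inducible SEAP reporter were incubated 16 h with compound under 1 µg/mL R848 stimulation. SEAP was read at 620 nm. Data were normalized to the R848 control, and IC50 was taken from concentration-response curves. […] Mean ± s.d., n = 3 independent experiments.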

[4] = target: Toll-like receptor 4 (Homo sapiens) (UniProt O00206); assay: Inhibition of human TLR4 expressed in HEK293 cells assessed as reduction in LPS-induced NFkappaB production at 1.5 to 5 uM incubated for 16 hrs by quanti-blue SEAP assay; assay type: cell-based; outline: as §1
[5] = target: T2, Toll-like receptor 7 (Homo sapiens); assay: Inhibition of human TLR7 expressed in HEK293 cells assessed as reduction in resiquimod-induced NFkappaB production at 1.5 to 5 uM incubated for 16 hrs by quanti-blue SEAP assay; assay type: cell-based; outline: as §1
HEK293 [6] = assay: Cytotoxicity against human HEK293 cells transfected with human TLR8 assessed as reduction in cell viability up to 5 uM incubated for 16 hrs by WST-1 assay; assay type: cell-based; details: hek293, 16 h
[7] = target: T1, Toll-like receptor 8 (Homo sapiens); assay: Inhibition of human TLR8 expressed in HEK293 cells assessed as reduction in R848-induced NFkappaB production at 1.5 to 5 uM incubated for 16 hrs by quanti-blue SEAP assay
[8] = target: T1, Toll-like receptor 8 (Homo sapiens); assay: (§3) Inhibition of human TLR8 expressed in HEK293 cells assessed as reduction in R848-induced NFkappaB production incubated for 16 hrs by quanti-blue SEAP assay; assay type: cell-based; outline: as §2
Toll-like receptor 8 = target: T3, Toll-like receptor 8 (Homo sapiens, UniProt Q9NR97); assay: as §3; assay type: cell-based; outline: as §2
T3 sequence (Q9NR97 whole entry): T1 sequence (whole entry)

TLR2/TLR6 (Homo sapiens) = TLR2/TLR6 (Homo sapiens) (UniProt O60603+Q9Y2C9); assay: Inhibition of human TLR2/6 expressed in HEK293 cells assessed as reduction in Pam2CSK4-induced NFkappaB production at 1.5 to 5 uM incubated for 16 hrs by quanti-blue SEAP assay; assay type: cell-based; outline: as §1
[9] = target: Toll-like receptor 3 (Homo sapiens) (UniProt O15455); assay: Inhibition of human TLR3 expressed in HEK293 cells assessed as reduction in poly(I:C)-induced NFkappaB production at 1.5 to 5 uM incubated for 16 hrs by quanti-blue SEAP assay; assay type: cell-based; outline: as §1
Chain of Toll-like receptor 3 (Homo sapiens) (O15455 whole entry): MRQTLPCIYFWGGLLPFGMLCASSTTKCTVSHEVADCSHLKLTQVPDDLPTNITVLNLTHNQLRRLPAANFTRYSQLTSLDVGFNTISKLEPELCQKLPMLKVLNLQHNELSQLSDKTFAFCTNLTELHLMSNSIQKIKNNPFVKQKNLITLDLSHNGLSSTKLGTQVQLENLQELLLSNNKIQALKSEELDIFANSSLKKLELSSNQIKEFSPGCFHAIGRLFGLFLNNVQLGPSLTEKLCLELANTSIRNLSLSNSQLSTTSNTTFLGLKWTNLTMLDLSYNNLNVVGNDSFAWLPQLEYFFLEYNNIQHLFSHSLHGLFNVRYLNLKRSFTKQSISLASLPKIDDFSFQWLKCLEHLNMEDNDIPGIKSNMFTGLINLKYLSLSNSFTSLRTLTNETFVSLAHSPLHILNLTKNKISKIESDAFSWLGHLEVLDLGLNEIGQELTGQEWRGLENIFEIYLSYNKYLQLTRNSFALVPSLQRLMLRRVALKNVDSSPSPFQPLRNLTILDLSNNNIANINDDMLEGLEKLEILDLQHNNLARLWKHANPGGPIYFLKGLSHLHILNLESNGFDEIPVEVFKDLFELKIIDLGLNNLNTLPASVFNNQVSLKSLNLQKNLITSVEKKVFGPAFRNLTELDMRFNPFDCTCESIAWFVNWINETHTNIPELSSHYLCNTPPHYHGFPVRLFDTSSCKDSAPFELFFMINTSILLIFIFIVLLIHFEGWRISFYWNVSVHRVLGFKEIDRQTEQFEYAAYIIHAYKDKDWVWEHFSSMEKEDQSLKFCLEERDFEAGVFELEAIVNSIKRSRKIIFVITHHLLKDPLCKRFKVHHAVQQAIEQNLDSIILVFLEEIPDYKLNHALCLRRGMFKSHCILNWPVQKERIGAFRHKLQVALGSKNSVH

Chain of Toll-like receptor 4 (Homo sapiens) (O00206 whole entry): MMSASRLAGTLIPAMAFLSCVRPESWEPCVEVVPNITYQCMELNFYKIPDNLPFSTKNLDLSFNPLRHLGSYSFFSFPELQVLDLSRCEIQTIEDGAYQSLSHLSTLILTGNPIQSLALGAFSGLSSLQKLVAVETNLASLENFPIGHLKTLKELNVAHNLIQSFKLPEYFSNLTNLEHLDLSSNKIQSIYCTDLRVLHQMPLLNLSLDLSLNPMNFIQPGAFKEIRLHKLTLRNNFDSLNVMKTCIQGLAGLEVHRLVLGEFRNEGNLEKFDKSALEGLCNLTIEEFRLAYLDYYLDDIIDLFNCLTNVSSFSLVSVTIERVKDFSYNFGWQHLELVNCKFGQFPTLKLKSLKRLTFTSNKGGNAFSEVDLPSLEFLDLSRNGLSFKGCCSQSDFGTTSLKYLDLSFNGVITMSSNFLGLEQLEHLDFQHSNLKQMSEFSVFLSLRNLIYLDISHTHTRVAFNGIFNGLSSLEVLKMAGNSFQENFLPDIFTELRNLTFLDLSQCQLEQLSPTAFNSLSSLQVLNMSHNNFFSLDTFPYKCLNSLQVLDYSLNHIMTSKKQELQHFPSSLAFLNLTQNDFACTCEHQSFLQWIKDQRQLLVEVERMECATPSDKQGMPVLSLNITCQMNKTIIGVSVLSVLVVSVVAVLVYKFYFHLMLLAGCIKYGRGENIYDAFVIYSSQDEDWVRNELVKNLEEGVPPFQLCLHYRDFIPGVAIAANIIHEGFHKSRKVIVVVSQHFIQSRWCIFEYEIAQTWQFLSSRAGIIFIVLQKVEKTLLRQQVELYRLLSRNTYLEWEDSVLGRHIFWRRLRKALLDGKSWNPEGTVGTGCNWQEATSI

## N#Cc1c(Cl)cccc1Oc1ccc(-c2nnco2)cc1
HEK293 [1]
  inhibition: inactive
[2]
  inhibition: Active
[3]
  inhibition: Dose-dependent effect
[4]
  inhibition: inactive
[5]
  inhibition: inactive
HEK293 [6]
  Activity: Non-Toxic
[7]
  inhibition: Active
[8]
  inhibition: Dose-dependent effect
Toll-like receptor 8
  IC50: 1400 nM
TLR2/TLR6 (Homo sapiens)
  inhibition: inactive
[9]
  inhibition: inactive
